From ChEMBL document CHEMBL6177937, “Design, synthesis, and biological evaluation of novel thiazole derivatives as PI3K/mTOR dual inhibitors” (RSC Med Chem, 2024)
pIC50: −log10 of the molar value.

Tests used:
[1] = test system: DU-145; experiment: Growth inhibition of human DU-145 cells measured after 48 hrs by SRB assay; format: functional
How it was run: (§1)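 NCI 60-line format with five concentrations (10-fold or ½-log serial dilutions) from DMSO stocks in medium with 50 μg/mL gentamicin. Cells preincubated 24 h, then exposed 48 h at 37°C, 5% CO2. Time-zero plates TCA-fixed. SRB absorbance read at 515 nm. GI50 taken from [(Ti−Tz)/(C−Tz)]×100 = 50. Out-of-range values are expressed as > or < the highest or lowest concentration tested.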

[2] = test system: SF-295; experiment: Growth inhibition of human SF-295 cells measured after 48 hrs by SRB assay; format: functional; settings: for CC50: read-out: LC50 (the source's name)
How it was run: (§2)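 NCI 60-line SRB screen: cells seeded […], grown 24 h at 37°C, 5% CO2, then exposed 48 h to five concentrations (10-fold or ½-log dilutions from DMSO stock). Adherent cells fixed with cold TCA (final 10%), suspension cells with 80% TCA (final 16%); SRB stained, read at 515 nm. GI50 from time-zero, control and treated absorbances.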

[3] = test system: Panel NCI-60 (60 carcinoma cell lines); experiment: Antiproliferative activity against human NCI-60 cells assessed as growth inhibition at 10 uM measured after 48 hrs by SRB assay relative to control; format: functional; settings: read-out: GI
How it was run: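 NCI screen: cells seeded at […] per well and preincubated 24 h (37°C, 5% CO2). Compound stocks in DMSO, tested at a single 10 μM. Exposure 48 h. Adherent cells fixed with cold TCA (10% final), suspension cells with 16% TCA. SRB stain read at 515 nm. Percent growth inhibition reported against time-zero and untreated controls.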

[4] = target: Serine/threonine-protein kinase mTOR (Homo sapiens, UniProt P42345); experiment: Inhibition of recombinant human N-terminal FLAG-tagged mTOR (1362 to end residues) expressed in baculovirus infected Sf21 insect cells using ULight-4E-BP1 as substrate measured after 30 mins by LANCE ultra assay
[5] = test system: IGROV-1; experiment: Growth inhibition of human IGROV-1 cells measured after 48 hrs by SRB assay; format: functional; how it was run: as §1
[6] = test system: NCI-H23; experiment: Growth inhibition of human NCI-H23 cells measured after 48 hrs by SRB assay; format: functional; how it was run: as §1
[7] = test system: SN12C; experiment: Growth inhibition of human SN12C cells measured after 48 hrs by SRB assay; format: functional; how it was run: as §2
[8] = test system: HL-60; experiment: Cytotoxicity against human HL-60 cells assessed as reduction in cell viability measured after 24 hrs by MTT assay; format: functional, cell-based; settings: HL-60, 24 h
How it was run: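 MTT viability with 24 h incubation in 96-well plates. Five semi-log concentrations from 0.01 to 100 μM. Formazan absorbance read at 570 nm, with 690 nm background subtracted. Run in triplicate. IC50 obtained by sigmoidal dose-response fitting. Cells are leukemia HL-60(TB) and normal lymphocytes (PCS-800-017).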

[9] = test system: NCI-H226; experiment: Growth inhibition of human NCI-H226 cells measured after 48 hrs by SRB assay; format: functional; how it was run: as §1
[10] = test system: 786-0; experiment: Growth inhibition of human 786-0 cells measured after 48 hrs by SRB assay; format: functional; settings: for CC50: read-out: LC50 (the source's name); how it was run: as §1
[11] = test system: SK-MEL-28; experiment: Growth inhibition of human SK-MEL-28 cells measured after 48 hrs by SRB assay; format: functional; how it was run: as §2
[12] = test system: HL-60; experiment: Induction of apoptosis in human HL-60 cells assessed as late apoptotic cells measured after 24 hrs by Annexin-V/propidium iodide staining based flow cytometry (reference value: 0.61%); format: functional
[13] = test system: U-251; experiment: Growth inhibition of human U-251 cells measured after 48 hrs by SRB assay; format: functional; how it was run: as §2
[14] = test system: OVCAR-3; experiment: Growth inhibition of human OVCAR-3 cells measured after 48 hrs by SRB assay; format: functional; how it was run: as §1
[15] = test system: MOLT-4; experiment: Growth inhibition of human MOLT-4 cells measured after 48 hrs by SRB assay; format: functional; how it was run: as §1
[16] = test system: NCI-H522; experiment: Growth inhibition of human NCI-H522 cells measured after 48 hrs by SRB assay; format: functional; how it was run: as §1
[17] = test system: T47D; experiment: Growth inhibition of human T47D cells measured after 48 hrs by SRB assay; format: functional; how it was run: as §2
[18] = test system: HL-60; experiment: Induction of apoptosis in human HL-60 cells assessed as early apoptotic cells measured after 24 hrs by Annexin-V/propidium iodide staining based flow cytometry (reference value: 0.61%); format: functional
[19] = test system: MDA-MB-231; experiment: Growth inhibition of human MDA-MB-231 cells measured after 48 hrs by SRB assay; format: functional; how it was run: as §1
[20] = test system: SK-OV-3; experiment: Growth inhibition of human SK-OV-3 cells measured after 48 hrs by SRB assay; format: functional; how it was run: as §2
[21] = test system: OVCAR-5; experiment: Growth inhibition of human OVCAR-5 cells measured after 48 hrs by SRB assay; format: functional; settings: for CC50: read-out: LC50 (the source's name); how it was run: as §1
[22] = test system: NCI-H322M; experiment: Growth inhibition of human NCI-H322M cells measured after 48 hrs by SRB assay; format: functional; how it was run: as §1
[23] = test system: CAKI-1; experiment: Growth inhibition of human CAKI-1 cells measured after 48 hrs by SRB assay; format: functional; how it was run: as §1
[24] = test system: EKVX; experiment: Growth inhibition of human EKVX cells measured after 48 hrs by SRB assay; format: functional; how it was run: as §1
[25] = test system: Hs-578T; experiment: Growth inhibition of human Hs-578T cells measured after 48 hrs by SRB assay; format: functional; settings: for CC50: read-out: LC50 (the source's name); how it was run: as §1
[26] = test system: ACHN; experiment: Growth inhibition of human ACHN cells measured after 48 hrs by SRB assay; format: functional; how it was run: as §1
[27] = test system: SK-MEL-5; experiment: Growth inhibition of human SK-MEL-5 cells measured after 48 hrs by SRB assay; format: functional; how it was run: as §2
[28] = test system: TK-10; experiment: Growth inhibition of human TK-10 cells measured after 48 hrs by SRB assay; format: functional; how it was run: as §2
[29] = test system: HOP-62; experiment: Growth inhibition of human HOP-62 cells measured after 48 hrs by SRB assay; format: functional; how it was run: as §1
[30] = test system: CCRF-CEM; experiment: Growth inhibition of human CCRF-CEM cells measured after 48 hrs by SRB assay; format: functional; how it was run: as §1
[31] = test system: HCC 2998; experiment: Growth inhibition of human HCC 2998 cells measured after 48 hrs by SRB assay; format: functional; how it was run: as §1
[32] = test system: BT-549; experiment: Growth inhibition of human BT-549 cells measured after 48 hrs by SRB assay; format: functional; how it was run: as §1

CCOc1cc(/C=N/Nc2nc(-c3cccc([N+](=O)[O-])c3)cs2)ccc1O was tested, and the GI50 [1] was 3.43 µM, the TGI [1] was 11.6 µM and the GI50 [2] was 2 µM. For the same molecule, the TGI [2] was 4.28 µM, the CC50 [2] was 9.16 µM and the inhibition of growth at 10 µM [3] was 112%. It also gave a pIC50 [4] of 6.66, a GI50 [5] of 2.46 µM and a TGI [5] of 7.23 µM. The GI50 [6] was 1.99 µM, the TGI [6] was 5.14 µM and the GI50 [7] was 2.41 µM. The TGI [7] was 9.9 µM, the pIC50 [8] was 5.63 and the GI50 [9] was 2.36 µM. For the same molecule, the TGI [9] was 6.22 µM, the GI50 [10] was 2.75 µM and the TGI [10] was 8.68 µM. For the same molecule, the CC50 [10] was 81.8 µM, the GI50 [11] was 2.27 µM and the TGI [11] was 5.97 µM. The Activity [12] was 16.27%, the GI50 [13] was 3.08 µM and the TGI [13] was 14.1 µM. The GI50 [14] was 2.31 µM, the TGI [14] was 4.43 µM and the GI50 [15] was 1.74 µM. For the same molecule, the TGI [15] was 5.94 µM, the GI50 [16] was 1.85 µM and the TGI [16] was 4.21 µM. The GI50 [17] was 3.69 µM, the TGI [17] was 16.3 µM and the Activity [18] was 31.19%. It also gave a GI50 [19] of 1.78 µM, a TGI [19] of 3.88 µM and a GI50 [20] of 3.36 µM. The TGI [20] was 27.8 µM, the GI50 [21] was 3.79 µM and the TGI [21] was 16.2 µM. For the same molecule, the CC50 [21] was 51.3 µM, the GI50 [22] was 4.32 µM and the TGI [22] was 16.9 µM. The GI50 [23] was 2.18 µM, the TGI [23] was 6.88 µM and the GI50 [24] was 3.17 µM. The TGI [24] was 16.4 µM, the GI50 [25] was 3.38 µM and the TGI [25] was 39.2 µM. For the same molecule, the CC50 [25] was greater than 100 µM, the GI50 [26] was 3.22 µM and the TGI [26] was 11.6 µM. It also gave a GI50 [27] of 2.73 µM, a TGI [27] of 9.14 µM and a GI50 [28] of 4.42 µM. It also gave a TGI [28] of 16.1 µM, a GI50 [29] of 2.51 µM and a TGI [29] of 6.92 µM. It also gave a GI50 [30] of 2.03 µM, a TGI [30] of 29.6 µM and a GI50 [31] of 3.43 µM. For the same molecule, the TGI [31] was 19.8 µM, the GI50 [32] was 2.84 µM and the TGI [32] was 8.12 µM.

Molecule O=[N+]([O-])c1cc(/C=N/Nc2nc(-c3ccc(Cl)cc3)cs2)ccc1Cl has a GI50 [1] of 1.63 µM, a TGI [1] of 3.07 µM and a GI50 [2] of 14.9 µM. It also gave a TGI [2] of 28.3 µM, a CC50 [2] of 53.8 µM and an inhibition of growth at 10 µM [3] of 66%. For the same molecule, the pIC50 [4] was 6.05, the GI50 [5] was 13.6 µM and the TGI [5] was 37.4 µM. For the same molecule, the GI50 [6] was 12.5 µM, the TGI [6] was 40.9 µM and the GI50 [7] was 15.1 µM. The TGI [7] was 61.5 µM, the pIC50 [8] was 5.64 and the GI50 [9] was 4.21 µM. For the same molecule, the TGI [9] was 32.6 µM, the GI50 [10] was 19.8 µM and the TGI [10] was 61.3 µM. The CC50 [10] was greater than 100 µM, the GI50 [11] was 17.2 µM and the TGI [11] was 46.4 µM. The Activity [12] was 17.92%, the GI50 [13] was 4.37 µM and the TGI [13] was 17 µM. It also gave a GI50 [14] of 1.73 µM, a TGI [14] of 3.13 µM and a GI50 [15] of 3.43 µM. The TGI [15] was 24.1 µM, the GI50 [16] was 9.45 µM and the TGI [16] was 67.6 µM. For the same molecule, the GI50 [17] was 1.8 µM, the TGI [17] was 3.81 µM and the Activity [18] was 23.62%. For the same molecule, the GI50 [19] was 17.4 µM, the TGI [19] was 42.6 µM and the GI50 [20] was 21.8 µM. For the same molecule, the TGI [20] was 65 µM, the GI50 [21] was 23 µM and the TGI [21] was 78.2 µM. It also gave a CC50 [21] greater than 100 µM, a GI50 [22] of 3.23 µM and a TGI [22] of 13.7 µM. The GI50 [23] was 14.6 µM, the TGI [23] was 32.1 µM and the GI50 [24] was 10.3 µM. For the same molecule, the TGI [24] was 22.9 µM, the GI50 [25] was 2.36 µM and the TGI [25] was 6.14 µM. The CC50 [25] was greater than 100 µM, the GI50 [26] was 15.1 µM and the TGI [26] was 28.4 µM. For the same molecule, the GI50 [27] was 10.3 µM, the TGI [27] was 24.5 µM and the GI50 [28] was 28.1 µM. For the same molecule, the TGI [28] was 84 µM, the GI50 [29] was 8.87 µM and the TGI [29] was 22.4 µM. For the same molecule, the GI50 [30] was 3.62 µM, the TGI [30] was 52.9 µM and the GI50 [31] was 1.87 µM. The TGI [31] was 3.55 µM, the GI50 [32] was 14.5 µM and the TGI [32] was 40.4 µM.
